ChEMBL document CHEMBL3856275, “Discovery of Second Generation Reversible Covalent DPP1 Inhibitors Leading to an Oxazepane Amidoacetonitrile Based Clinical Candidate (AZD7986)” (J Med Chem, 2016)

What was measured:
Cathepsin G = molecular target: T1, Cathepsin G (Homo sapiens, UniProt P08311); assay: Inhibition of human recombinant cathepsin G
T1 sequence (P08311 whole entry): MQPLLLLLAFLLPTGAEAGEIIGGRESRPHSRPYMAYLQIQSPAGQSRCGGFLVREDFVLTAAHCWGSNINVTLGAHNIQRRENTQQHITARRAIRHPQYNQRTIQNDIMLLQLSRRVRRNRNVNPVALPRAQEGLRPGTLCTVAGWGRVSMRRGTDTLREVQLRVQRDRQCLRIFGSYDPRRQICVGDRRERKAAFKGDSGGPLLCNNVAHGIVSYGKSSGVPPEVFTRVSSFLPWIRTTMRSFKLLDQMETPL

[1] = molecular target: Voltage-gated inwardly rectifying potassium channel KCNH2 (Homo sapiens, UniProt Q12809)
Chain of Voltage-gated inwardly rectifying potassium channel KCNH2 (Q12809 whole entry): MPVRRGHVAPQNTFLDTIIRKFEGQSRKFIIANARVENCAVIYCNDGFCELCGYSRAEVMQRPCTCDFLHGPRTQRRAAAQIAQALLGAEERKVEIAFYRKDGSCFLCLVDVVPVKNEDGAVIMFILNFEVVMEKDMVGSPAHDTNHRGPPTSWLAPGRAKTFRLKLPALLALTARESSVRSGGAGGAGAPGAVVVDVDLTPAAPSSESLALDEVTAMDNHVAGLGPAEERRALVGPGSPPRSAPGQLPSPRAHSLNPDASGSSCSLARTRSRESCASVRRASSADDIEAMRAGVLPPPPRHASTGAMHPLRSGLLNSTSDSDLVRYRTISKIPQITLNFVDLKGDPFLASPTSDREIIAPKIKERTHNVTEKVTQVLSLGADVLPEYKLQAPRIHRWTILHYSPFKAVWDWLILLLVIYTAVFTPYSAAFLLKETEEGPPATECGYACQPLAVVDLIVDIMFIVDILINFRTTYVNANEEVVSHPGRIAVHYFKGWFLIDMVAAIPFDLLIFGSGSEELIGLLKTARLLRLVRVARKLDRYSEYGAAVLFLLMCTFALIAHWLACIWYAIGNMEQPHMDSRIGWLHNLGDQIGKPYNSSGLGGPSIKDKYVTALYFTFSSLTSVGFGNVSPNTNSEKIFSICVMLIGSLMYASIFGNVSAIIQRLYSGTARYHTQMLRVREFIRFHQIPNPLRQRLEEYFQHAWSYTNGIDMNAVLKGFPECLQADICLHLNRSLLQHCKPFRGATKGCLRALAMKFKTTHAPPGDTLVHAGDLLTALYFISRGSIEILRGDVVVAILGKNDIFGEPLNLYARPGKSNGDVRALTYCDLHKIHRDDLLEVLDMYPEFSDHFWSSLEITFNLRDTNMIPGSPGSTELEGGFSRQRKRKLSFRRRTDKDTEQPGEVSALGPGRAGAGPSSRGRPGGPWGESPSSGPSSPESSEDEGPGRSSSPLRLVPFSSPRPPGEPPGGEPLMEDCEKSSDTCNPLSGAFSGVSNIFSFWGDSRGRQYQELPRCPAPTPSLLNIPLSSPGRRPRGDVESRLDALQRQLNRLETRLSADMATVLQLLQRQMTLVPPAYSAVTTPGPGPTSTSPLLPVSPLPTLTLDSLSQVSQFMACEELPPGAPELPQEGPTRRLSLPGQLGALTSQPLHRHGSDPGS

[2] = Oral bioavailability in Beagle dog at 2 mg/kg; assay type: ADME, organism-based, Canis lupus familiaris; conditions: in vivo
[3] = Half life in Han Wistar rat at 1 mg/kg, iv and 3 mg/kg, po; assay type: ADME, organism-based; conditions: in vivo
In short: (§1)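 Han Wistar rat PK with 1 mg/kg iv and 3 mg/kg po doses, both in pH3 buffer. Clearance is given in ml/min/kg, Vss in L/kg and t1/2 in h.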

[4] = Intrinsic clearance in human hepatocytes at 1 uM after 5 to 120 mins by LC-MS/MS method; assay type: ADME, cell-based, Hepatocyte
In short: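 Intrinsic clearance in human hepatocytes, given in µL/min/10^6 cells.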

Cathepsin D = Cathepsin D (Homo sapiens, UniProt P07339); assay: Inhibition of human recombinant cathepsin D
Chain of Cathepsin D (P07339 65-162 limits assumed): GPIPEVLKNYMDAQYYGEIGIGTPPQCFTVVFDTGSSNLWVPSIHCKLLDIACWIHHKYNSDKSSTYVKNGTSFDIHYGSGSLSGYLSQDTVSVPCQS
Chain of Cathepsin D (P07339 169-412 limits assumed): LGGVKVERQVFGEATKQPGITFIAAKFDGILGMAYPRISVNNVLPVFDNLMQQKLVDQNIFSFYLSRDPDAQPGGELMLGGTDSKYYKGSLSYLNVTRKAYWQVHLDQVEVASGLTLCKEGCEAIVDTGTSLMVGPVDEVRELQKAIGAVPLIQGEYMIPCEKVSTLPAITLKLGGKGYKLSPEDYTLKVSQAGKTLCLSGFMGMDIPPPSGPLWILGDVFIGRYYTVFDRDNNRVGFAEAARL

[5] = Oral bioavailability in Han Wistar rat at 3 mg/kg; assay type: ADME, organism-based; conditions: in vivo; in short: as §1
Rattus norvegicus [6] = assay: In vivo inhibition of DPP1 in po dosed naive rat assessed as inactivation of proteinase 3 in bone marrow cell lysates administered as bid for 8 days; assay type: functional, organism-based
[7] = Protein binding in human plasma at 10 uM after 6 hrs by LC-MS/MS method; assay type: ADME, cell-free; conditions: read-out: PPB (converted)
[8] = Intrinsic clearance in rat hepatocytes assessed per 10^6 cells at 1 uM after 10 to 90 mins by LC-MS/MS method; assay type: ADME, cell-based, Hepatocyte
[9] = Protein binding in rat plasma at 10 uM after 6 hrs by LC-MS/MS method; assay type: ADME, cell-free; conditions: read-out: PPB (converted)
[10] = Intrinsic clearance in rat hepatocytes at 1 uM after 5 to 120 mins by LC-MS/MS method; assay type: ADME, cell-based, Hepatocyte
In short: (§2)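 Hepatocyte intrinsic clearance for rat and dog, given in µL/min/10^6 cells.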

[11] = Apparent permeability across basolateral to apical side in human Caco2 cells at 10 uM after 2 hrs by LC-MS/MS method; assay type: ADME, cell-based; conditions: Caco-2
In short: (§3)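 Caco-2 bidirectional permeability run as P_app, given in cm/s x 10^-6.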

[12] = Apparent permeability across apical to basolateral side in human Caco2 cells at 10 uM after 2 hrs by LC-MS/MS method; assay type: ADME, cell-based; conditions: Caco-2; in short: as §3
[13] = Intrinsic clearance in dog hepatocytes assessed per 10^6 cells at 1 uM after 10 to 90 mins by LC-MS/MS method; assay type: ADME, cell-based, Canis lupus familiaris, Hepatocyte
Cathepsin S = Cathepsin S (Homo sapiens, UniProt P25774); assay: Inhibition of human recombinant cathepsin S
Chain of Cathepsin S (P25774 whole entry): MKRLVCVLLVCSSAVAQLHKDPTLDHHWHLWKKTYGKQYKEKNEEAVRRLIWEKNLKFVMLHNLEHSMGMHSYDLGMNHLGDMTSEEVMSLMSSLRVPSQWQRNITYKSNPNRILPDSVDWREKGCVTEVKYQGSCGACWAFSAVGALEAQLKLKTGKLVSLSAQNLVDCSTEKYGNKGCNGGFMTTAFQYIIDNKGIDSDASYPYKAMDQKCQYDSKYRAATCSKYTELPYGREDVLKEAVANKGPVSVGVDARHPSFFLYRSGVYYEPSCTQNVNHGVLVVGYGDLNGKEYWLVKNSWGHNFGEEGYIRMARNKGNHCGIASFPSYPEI

[14] = Apparent permeability across basolateral to apical side in human Caco2 cells at 10 uM after 1 hr by LC-MS method; conditions: Caco-2
physchem = conditions: octanol/water, pH 7.4
Rattus norvegicus [15] = assay: In vivo inhibition of DPP1 in po dosed naive rat assessed as inactivation of neutrophil elastase in bone marrow cell lysates administered as bid for 8 days; assay type: functional, organism-based
[16] = Intrinsic clearance in human hepatocytes assessed per 10^6 cells at 1 uM after 10 to 90 mins by LC-MS/MS method; assay type: ADME, cell-based, Hepatocyte
[17] = Inhibition of rabbit DPP1 expressed in CHO cells using Gly-Arg-AMC as substrate preincubated for 30 mins followed by substrate addition by fluorometric assay; assay type: cell-based, Oryctolagus cuniculus
[18] = Propionaldehyde reactivity assessed as half life of the compound at pH 7.4 by LC-UV method; assay type: physicochemical
Cathepsin E = molecular target: T2, Cathepsin E (Homo sapiens, UniProt P14091); assay: Inhibition of human recombinant cathepsin E
T2 sequence (P14091 whole entry): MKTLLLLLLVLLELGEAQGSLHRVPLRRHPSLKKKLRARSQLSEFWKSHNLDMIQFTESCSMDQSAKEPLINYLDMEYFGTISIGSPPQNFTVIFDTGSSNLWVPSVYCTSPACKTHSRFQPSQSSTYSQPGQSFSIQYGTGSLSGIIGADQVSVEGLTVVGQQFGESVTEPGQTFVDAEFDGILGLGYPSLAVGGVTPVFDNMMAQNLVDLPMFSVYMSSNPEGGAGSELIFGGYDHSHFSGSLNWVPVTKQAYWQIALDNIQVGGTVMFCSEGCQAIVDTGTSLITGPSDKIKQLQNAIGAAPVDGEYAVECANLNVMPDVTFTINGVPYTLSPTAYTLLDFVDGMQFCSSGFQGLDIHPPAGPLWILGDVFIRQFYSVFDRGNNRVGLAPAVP

[19] = Half life in Beagle dog at 1 mg/kg, iv and 2 mg/kg, po; assay type: ADME, organism-based, Canis lupus familiaris; conditions: in vivo
Pro-cathepsin H = molecular target: T3, Pro-cathepsin H (Homo sapiens, UniProt P09668); assay: Inhibition of human recombinant cathepsin H
T3 sequence (P09668 whole entry): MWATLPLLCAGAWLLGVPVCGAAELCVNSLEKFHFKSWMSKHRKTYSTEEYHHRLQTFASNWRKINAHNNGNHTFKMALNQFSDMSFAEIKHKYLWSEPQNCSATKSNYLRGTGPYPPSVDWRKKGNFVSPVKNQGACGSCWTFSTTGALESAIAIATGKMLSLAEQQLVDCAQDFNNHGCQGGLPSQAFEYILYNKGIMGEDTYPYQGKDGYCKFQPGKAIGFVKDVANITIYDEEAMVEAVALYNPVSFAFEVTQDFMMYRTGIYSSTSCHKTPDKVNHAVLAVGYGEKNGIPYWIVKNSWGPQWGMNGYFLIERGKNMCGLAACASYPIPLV

[20] = Intrinsic clearance in human liver microsomes at 1 uM after 5 to 30 mins by LC-MS/MS method; assay type: ADME; conditions: read-out: CLH
In short: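 Human liver microsome stability, with intrinsic clearance given in µL/min/mg.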

[21] = Volume of distribution at steady state in Sprague-Dawley rat at 1 mg/kg, iv or 3 mg/kg, po; assay type: ADME, organism-based; conditions: in vivo, read-out: Vdss
[22] = Half life in Sprague-Dawley rat at 1 mg/kg, iv or 3 mg/kg, po; assay type: ADME, organism-based; conditions: in vivo
[23] = Volume of distribution at steady state in Beagle dog at 1 mg/kg, iv and 2 mg/kg, po; assay type: ADME, organism-based, Canis lupus familiaris; conditions: in vivo, read-out: Vdss
Cathepsin Z = Cathepsin Z (Homo sapiens, UniProt Q9UBR2); assay: Inhibition of human recombinant cathepsin Z
Chain of Cathepsin Z (Q9UBR2 whole entry): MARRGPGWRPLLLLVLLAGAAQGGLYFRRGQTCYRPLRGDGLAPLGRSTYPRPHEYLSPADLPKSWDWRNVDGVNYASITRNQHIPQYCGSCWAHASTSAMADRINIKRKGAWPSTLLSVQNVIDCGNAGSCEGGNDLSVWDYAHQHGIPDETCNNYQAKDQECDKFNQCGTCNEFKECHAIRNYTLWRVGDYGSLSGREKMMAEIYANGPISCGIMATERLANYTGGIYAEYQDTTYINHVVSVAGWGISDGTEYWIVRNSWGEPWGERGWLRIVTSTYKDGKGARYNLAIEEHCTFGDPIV

[24] = Intrinsic clearance in dog hepatocytes at 1 uM after 5 to 120 mins by LC-MS/MS method; assay type: ADME, cell-based, Canis lupus familiaris, Hepatocyte; in short: as §2

IC50 (Cathepsin G): > 20 µM
bioavailability [2]: 92%
half-life [3]: 5 h
CLH [4]: < 1 µL/min/1e6 cells
IC50 (Cathepsin D): > 20 µM
bioavailability [5]: 75%
fraction unbound at 6 h, 10 µM [7]: 0.13
CLH [8]: < 3.5 µL/min/10^6 cells
fraction unbound at 6 h, 10 µM [9]: 0.06
CLH [10]: 1.9 µL/min/1e6 cells
Papp B→A at 2 h, 10 µM [11]: 27 ×10⁻⁶ cm/s
Papp A→B at 2 h, 10 µM [12]: 4 ×10⁻⁶ cm/s
CLH [13]: < 3.5 µL/min/10^6 cells
IC50 (Cathepsin S): > 20 µM
Papp B→A at 1 h, 10 µM [14]: 58 ×10⁻⁶ cm/s
logD at 10 µM (physchem): 0.8
intrinsic clearance (CLint) [16]: < 3.5 µL/min/10^6 cells
pIC50 [17]: 7.8
half-life [18]: > 50 h
IC50 (Cathepsin E): > 20 µM
half-life [19]: 18 h
IC50 (Pro-cathepsin H): > 20 µM
microsomal CLint at 1 µM [20]: < 3 µL/min/mg
Vd [21]: 1 L/kg
half-life [22]: 7 h
Vd [23]: 11 L/kg
IC50 (Cathepsin Z): > 20 µM
CLH [24]: < 1 µL/min/1e6 cells
SMILES: Cn1c(=O)oc2ccc(-c3ccc(C[C@@H](C#N)NC(=O)[C@@H]4CNCCCO4)cc3)cc21 [BRENSOCATIB]
IC50 [1]: > 33 µM
inhibition (Rattus norvegicus [6]): Dose-dependent effect
inhibition (Rattus norvegicus [15]): Dose-dependent effect
